This is one part of a sample in which hits are shown more often than they occur.
T cruzi intra – blocks T. cruzi growth inside host cells; intracellular Trypanosoma cruzi in host cells, plate reader; activity score (inhibition), % at 5.01 µM; hit rate 4.9% among 22,000; AID 651903; in the data active means activity score above about 55%;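 further: parasites and compound incubated about four days before reading; 0% = median of neutral control wells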
INS-1E ATP HTS – INS-1E beta cell protection from cytokine death; AID 488910; hit rate 0.1% among 20,000; INS-1E cytokine-induced death, ATP luminescence, 48 h; normalised: neutral wells 0, positive control 100; protection from cytokine-induced ATP loss, % at 10 µM;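 active means mean replicate protection from cytokine-induced ATP loss at least 50% and at least 75% of replicates each reaching 50%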
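Material: INS-1E rat cells; Quantity: 8000 cells/well; Buffer or medium: phenol-red-free RPMI with 5% fetal bovine serum; Probe or stimulus: cytokine cocktail of IFN-γ, TNF-α and IL-1β; Compound dosing: single test concentration per compound, delivered by pin transfer; Incubation: 48 h co-treatment, 10 min post-lysis read; Signal: CellTiter-Glo luminescence.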
A1 apoptosis 2 – A1 inhibition read as caspase activation; MEF A1-2A-BIM cells, caspase-Glo luminescence, 3 h; percent of clofoctol response, DMSO zero; caspase activation, % (concentration not given with the values); 24,000 tested, under 10 active; AID 2465; in the data active means caspase activation above about 5.9%
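System: mouse embryonic fibroblasts co-expressing A1 and BIM (A1-2A-BIM), primed for A1 dependence; amount: 2500 cells/well; doses: 50 nL pinned compound; schedule: cells settled overnight, compound exposure 3 h at 37 °C, 5% CO2; detection: Caspase-Glo 3/7 luminescence, 1 h at room temperature; read-out: Caspase-3/7 activation, seen as rise in luminescence signal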
* = called active by the depositor; ? = inconclusive; nt = not tested or not shown.

SMILES	T cruzi intra	INS-1E ATP HTS	A1 apoptosis 2
C[C@H](CO)N1C[C@H](C)[C@H](CN(C)C(=O)Nc2ccc3c(c2)OCO3)Oc2ncc(-c3cccc(F)c3)cc2C1=O	-15	nt	nt
O=C(CCCCCC(=O)Nc1ccccc1O)N/N=C/c1cc(Br)cs1	4	15	-1
CC(C)=CCC[C@@H](C)C/C=N/NC(=O)CCCCCC(=O)O	-34	-13	0
O=C(CCCCCC(=O)Nc1ccccc1O)N/N=C/[C@@H](O)[C@H](O)[C@H](O)CO	nt	nt	1
COc1ccc(NC(=O)Nc2ccc3c(c2)CC(=O)N([C@@H](C)CO)C[C@@H](C)[C@H](CN(C)Cc2ccc(C(F)(F)F)cc2)O3)cc1	nt	nt	1
C[C@H](CO)N1C[C@H](C)[C@@H](CN(C)Cc2ccc(Oc3ccccc3)cc2)Oc2c(NC(=O)c3ccncc3)cccc2C1=O	66*	-2	0
CC(/C=C/C(=O)NO)=C\c1ccccc1OCc1cn(-c2cccc(C(=O)N3CCN(c4ccccc4)CC3)c2)nn1	nt	nt	1
O=C(CCCCCCC(=O)Nc1ccccc1O)N/N=C/c1ccccc1OCCO	-4	-3	0
Cc1noc(C)c1S(=O)(=O)Nc1ccc2c(c1)CC(=O)N([C@H](C)CO)C[C@@H](C)[C@H](CN(C)Cc1ccc(Cl)c(Cl)c1)O2	63*	-20	0
Cc1ccc(S(=O)(=O)N(C)C[C@H]2Oc3ccc(NS(=O)(=O)c4ccc(F)cc4)cc3CC(=O)N([C@H](C)CO)C[C@H]2C)cc1	63*	-4	1
C[C@H]1CN([C@@H](C)CO)C(=O)CCCn2cc(nn2)CO[C@@H]1CN(C)Cc1ccc(Oc2ccccc2)cc1	32	nt	0
C[C@@H]1CN([C@@H](C)CO)C(=O)Cc2cc(NC(=O)Nc3cccc4ccccc34)ccc2O[C@H]1CN(C)Cc1ccccc1	nt	nt	1
C[C@@H]1CN([C@H](C)CO)C(=O)c2cccc(NC(=O)Nc3ccccc3)c2O[C@H]1CN(C)Cc1ccc(C(F)(F)F)cc1	33	-18	0
C[C@@H]1CN([C@H](C)CO)C(=O)c2cc(NC(=O)Nc3cccc4ccccc34)ccc2O[C@@H]1CN(C)Cc1ccc(Oc2ccccc2)cc1	29	-20	nt
COc1ccc(CN(C)C[C@H]2Oc3ccc(NS(=O)(=O)c4ccc(C)cc4)cc3CC(=O)N([C@@H](C)CO)C[C@@H]2C)cc1	56*	1	1
C[C@@H]1CN([C@@H](C)CO)C(=O)c2cc(NC(=O)Cc3cn(C)c4ccccc34)ccc2O[C@H]1CN(C)Cc1ccc(C(F)(F)F)cc1	82*	-24	-2
C[C@@H]1CCCCO[C@@H](CN(C)Cc2ccccc2)[C@@H](C)CN([C@H](C)CO)C(=O)c2cc(NC(=O)Nc3ccc(C(F)(F)F)cc3)ccc2O1	71*	-40	nt
C[C@@H]1CCCCO[C@H](CN(C)Cc2ccc(Cl)c(Cl)c2)[C@@H](C)CN([C@H](C)CO)C(=O)c2cc(NS(=O)(=O)c3ccc(F)cc3)ccc2O1	65*	-29	nt
C[C@H]1CN([C@@H](C)CO)C(=O)Cc2cc(NS(=O)(=O)c3ccccc3)ccc2O[C@H]1CN(C)Cc1ccc(-c2ccccc2)cc1	3	2	nt
C=CCOC(=O)[C@H]1[C@@H]2C(=O)O[C@@H](c3ccccc3)[C@@H](c3ccccc3)N2[C@@H](c2ccc(OCCOC(=O)[C@@H]3C[C@@H]4C(=O)N[C@@H](Cc5ccccc5)C(=O)N4[C@@H]3c3ccc(O)cc3)cc2)[C@]12C(=O)Nc1ccccc12	nt	nt	-1
O=C(CCCCCCC(=O)Nc1ccccc1O)N/N=C/c1ccc(Br)o1	-18	17	-1
C[C@@H]1CN([C@@H](C)CO)C(=O)c2cccc(NC(=O)c3ccc(-c4nccs4)cc3)c2O[C@H]1CN(C)C(=O)Nc1ccc(C(F)(F)F)cc1	68*	1	nt
CCN(CC)c1ccc(/C=N/NC(=O)c2ccccc2O)c(O)c1	nt	nt	-9
C#Cc1ccc(OC)c(OC)c1	nt	nt	1
C[C@@H]1CN([C@@H](C)CO)C(=O)Cc2cc(NC(=O)Nc3ccc(C(F)(F)F)cc3)ccc2O[C@@H]1CN(C)Cc1ccc(C(=O)O)cc1	-24	9	0
SMILES	T cruzi intra	INS-1E ATP HTS	A1 apoptosis 2
C[C@@H]1CN([C@@H](C)CO)C(=O)c2cccc(NC(=O)Nc3ccccc3)c2O[C@H]1CN(C)S(=O)(=O)c1ccc(Cl)cc1	-5	37	nt
C[C@H](CO)N1C[C@H](C)[C@H](CN(C)S(=O)(=O)c2ccccc2)Oc2ncc(C#Cc3cccc(F)c3)cc2C1=O	47	nt	0
NC(=O)NCC#Cc1ccc2c(c1)[C@]1(C(=O)N2)[C@H](C(=O)N2CCCCCCC2)[C@H]2C(=O)O[C@H](c3ccccc3)[C@H](c3ccccc3)N2[C@@H]1c1ccccc1OCCO	nt	nt	1
C[C@@H]1CN([C@H](C)CO)C(=O)Cc2cc(NC(=O)Nc3ccc(C(F)(F)F)cc3)ccc2O[C@@H]1CN(C)Cc1ccc2c(c1)OCO2	62*	-59	0
C[C@H](CO)N1C[C@H](C)[C@H](CN(C)S(=O)(=O)c2cccc(F)c2)Oc2ncc(C#Cc3cccc(F)c3)cc2C1=O	51	nt	nt
C[C@@H]1CN([C@H](C)CO)C(=O)c2cccc(NC(=O)c3nc4ccccc4s3)c2O[C@@H]1CN(C)Cc1ccc(C(F)(F)F)cc1	69	-63	nt
C=C(C)[C@@H]1CC=C(/C=N/NC(=O)c2ccc(C(=O)NO)cc2)CC1	-6	17	nt
C[C@H]1CN([C@@H](C)CO)C(=O)Cc2cc(NC(=O)Nc3ccc(C(F)(F)F)cc3)ccc2O[C@@H]1CN(C)S(=O)(=O)c1ccc(F)cc1	35	0	1
C[C@H]1CN([C@@H](C)CO)C(=O)Cc2cc(NC(=O)Nc3ccc(C(F)(F)F)cc3)ccc2O[C@H]1CN(C)Cc1ccc(-c2ccccc2)cc1	54	-79	nt
CN1C(=O)[C@@H]2[C@@H](CC(COc3ccccc3)=C3[C@@H](CCc4ccccc4)OB(O)C[C@@H]32)C1=O	nt	nt	0
C[C@@H]1CN([C@H](C)CO)C(=O)c2cc(NC(=O)Nc3ccc(F)cc3)ccc2O[C@@H](C)CCCCO[C@@H]1CN(C)Cc1ccc(C(F)(F)F)cc1	nt	nt	-1
COc1ccc(Br)c(/C=N/NC(=O)c2ccc(C(=O)NO)cc2)c1	3	28	0
C[C@@H]1CCCCO[C@H](CN(C)S(=O)(=O)c2ccc(Cl)cc2)[C@@H](C)CN([C@H](C)CO)C(=O)c2cc(NC(=O)Nc3ccc(C(F)(F)F)cc3)ccc2O1	71*	-53	1
CCCN(C)C[C@@H]1Oc2ncc(-c3cc4ccccc4o3)cc2C(=O)N([C@H](C)CO)C[C@@H]1C	?	nt	1
C[C@@H]1CN([C@H](C)CO)C(=O)c2cccc(NC(=O)c3cnccn3)c2O[C@H]1CN(C)Cc1ccc(C(=O)Nc2ccccc2N)cc1	54	-12	nt
O=C(CCCCC(=O)N/N=C/c1ccccc1C(=O)O)NO	-19	9	nt
C[C@H]1CN([C@@H](C)CO)C(=O)c2cccc(NC(=O)Nc3cccc4ccccc34)c2O[C@H]1CN(C)Cc1ccc2c(c1)OCO2	65*	-16	-1
